Source: ChEMBL document CHEMBL1125110, “Synthesis and pharmacological studies of N-[4-[2-hydroxy-3-[[2-[4-(1H-imidazol-1-yl)phenoxy]ethyl]amino]propoxy]phenyl]methanesulfonamide, a novel antiarrhythmic agent with class II and class III activities” (J Med Chem, 1990)

Assays:
Mustela putorius furo [1] = species on record: Mustela putorius furo; experiment: In vitro contractile function in isolated ferret papillary muscle at 10 uM.; format: functional, Muscle tissue
Procedure, shortened: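 Isolated ferret papillary muscle exposed to drug at 10 μM. Read-out is percent change in contractile force from the control value. Reported as the average of n experiments with the range.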

Canis familiaris [2] = species on record: Canis familiaris; experiment: In vitro electrophysiological activity in isolated canine cardiac Purkinje fibers using standard microelectrode technique; format: functional, Canis lupus familiaris, Purkinje fiber
Procedure, shortened: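 Canine cardiac Purkinje fibers studied with standard intracellular microelectrodes. C20APD95 is the concentration raising action potential duration at 95% repolarization by 20% over control. Reported as the log mean of n experiments with the range.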

[3] = target: Beta-2 adrenergic receptor (Canis lupus familiaris, UniProt P54833); experiment: In vitro Beta-2 adrenergic receptor affinity in partially purified membrane fractions from canine lung tissue using […]dihydroalprenolol (4.5 nM); format: cell membranes
Canis familiaris [4] = experiment: In vivo isoproterenol response in conscious dogs at 1.0 mg/kg; format: functional, Canis lupus familiaris
Procedure, shortened: (§1)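 Conscious mongrel dogs (n = 4) with lead II ECG. Isoproterenol given iv (0.04, 0.08, 0.16 µg/kg) before and after cumulative compound doses of 0.3–10.0 mg/kg. Percent change from the control heart-rate response to 0.08 µg/kg isoproterenol, ± SEM.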

Mustela putorius furo [5] = species on record: Mustela putorius furo; experiment: In vitro contractile function in isolated ferret papillary muscle at 10 uM; format: functional, Muscle tissue
Procedure, shortened: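 Isolated ferret papillary muscle; drug at 10 μM. Read-out is percent change in force of contraction from the control value. Value is the average of n experiments, with the range given.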

Canis familiaris [6] = experiment: In vivo isoproterenol response in conscious dogs at 10.0 mg/kg; format: functional, Canis lupus familiaris; procedure, shortened: as §1
Canis familiaris [7] = experiment: In vivo efficacy against halothane/epinephrine induced arrhythmias in 4 anesthetized dogs at 1 mg/kg; format: functional, Canis lupus familiaris
Procedure, shortened: (§2)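 Mongrel dogs under thiopental, ventilated with 1.5 vol% halothane in O2. After 15–30 min stabilization, drug given iv over 10 min. After 20 min equilibration, epinephrine infused at 1.5 µg/kg/min for 15 min. Effective if SVT/VF could not be induced.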

Canis familiaris [8] = experiment: In vivo isoproterenol response in conscious dogs at 3.0 mg/kg; format: functional, Canis lupus familiaris; procedure, shortened: as §1
Canis familiaris [9] = experiment: In vivo isoproterenol response in conscious dogs at 0.3 mg/kg; format: functional, Canis lupus familiaris; procedure, shortened: as §1
Canis familiaris [10] = experiment: In vivo efficacy against halothane/epinephrine induced arrhythmias in 4 anesthetized dogs at 3 mg/kg; format: functional, Canis lupus familiaris; procedure, shortened: as §2
Canis familiaris [11] = experiment: In vivo total peripheral resistance in anesthetized dog at 30 mg/kg; format: functional, Canis lupus familiaris
Procedure, shortened: (§3)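 Pentobarbital-anesthetized mongrel dogs, 30 min stabilization. Cumulative iv doses of 3, 10 and 30 mg/kg, each over 5 min, monitored every 5 min for 15 min. Percent change ± SEM from control at 15 min after the 30 mg/kg dose; n = 4.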

Canis familiaris [12] = experiment: In vivo mean arterial pressure in anesthetized dog at 30 mg/kg; format: functional, Canis lupus familiaris, Artery; procedure, shortened: as §3
Canis familiaris [13] = experiment: In vivo left ventricular contractility change in anesthetized dog at 30 mg/kg; format: functional, Canis lupus familiaris, Heart left ventricle; procedure, shortened: as §3
Canis familiaris [14] = experiment: In vivo PES efficacy in conscious dogs (iv); format: functional; conditions: Canis lupus familiaris, read-out: MED
Procedure, shortened: (§4)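 Mongrel dogs with surgically produced occlusion/reperfusion infarction, studied conscious 3–8 days later. Two control arrhythmias induced by programmed electrical stimulation before iv drug; SVT ended by burst pacing, VF by DC countershock. Counted effective if noninducible after drug.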

Canis familiaris [15] = experiment: In vivo cardiac output in anesthetized dog at 30 mg/kg; format: functional, Canis lupus familiaris; procedure, shortened: as §3
Canis familiaris [16] = experiment: In vivo PES efficacy in 8 conscious dogs (PES programmed electrical stimulation protocol); format: functional, Canis lupus familiaris; procedure, shortened: as §4
[17] = target: Phosphodiesterase; PDE3 & PDE4 (Homo sapiens) (UniProt P27815+Q14432+Q08499+Q07343+Q13370+Q08493); experiment: Inhibition of canine cardiac particulate cAMP phosphodiesterase; format: protein assay; conditions: Canis lupus familiaris; target entry is the homologue from another species; concentration not given here
Procedure, shortened: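 Particulate cAMP phosphodiesterase fraction from dog heart; inhibition measured at 100 μM.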

Canis familiaris [18] = experiment: In vivo heart rate in anesthetized dog at 30 mg/kg; format: functional, Canis lupus familiaris; procedure, shortened: as §3
Canis familiaris [19] = experiment: In vivo efficacy against halothane/epinephrine induced arrhythmias in 4 anesthetized dogs at 0.3 mg/kg; format: functional, Canis lupus familiaris; procedure, shortened: as §2
Canis familiaris [20] = experiment: In vivo coronary flow in anesthetized dog at 30 mg/kg; format: functional, Canis lupus familiaris; procedure, shortened: as §3
[21] = Compound was evaluated for half life; format: ADME
[22] = Compound was evaluated for lethal dose in rats after intravenous administration; Range is 200-300 mg/kg; format: toxicity, organism-based; conditions: rat, in vivo
[23] = Bioavailability after oral administration of 3 mg/kg to dogs; format: ADME, organism-based, Canis lupus familiaris; conditions: dog, in vivo
Canis familiaris [24] = experiment: In vivo efficacy against halothane/epinephrine induced arrhythmias in 2 anesthetized dogs at 0.3 mg/kg; format: functional, Canis lupus familiaris; procedure, shortened: as §2
Canis familiaris [25] = experiment: In vivo efficacy against halothane/epinephrine induced arrhythmias in 8 anesthetized dogs at 1 mg/kg; format: functional, Canis lupus familiaris; procedure, shortened: as §2
Canis familiaris [26] = experiment: In vivo efficacy against halothane/epinephrine induced arrhythmias in 6 anesthetized dogs at 3 mg/kg; format: functional, Canis lupus familiaris; procedure, shortened: as §2
Canis familiaris [27] = experiment: In vivo PES efficacy in 9 conscious dogs (PES programmed electrical stimulation protocol); format: functional, Canis lupus familiaris; procedure, shortened: as §4

Chain of Beta-2 adrenergic receptor (P54833 whole entry): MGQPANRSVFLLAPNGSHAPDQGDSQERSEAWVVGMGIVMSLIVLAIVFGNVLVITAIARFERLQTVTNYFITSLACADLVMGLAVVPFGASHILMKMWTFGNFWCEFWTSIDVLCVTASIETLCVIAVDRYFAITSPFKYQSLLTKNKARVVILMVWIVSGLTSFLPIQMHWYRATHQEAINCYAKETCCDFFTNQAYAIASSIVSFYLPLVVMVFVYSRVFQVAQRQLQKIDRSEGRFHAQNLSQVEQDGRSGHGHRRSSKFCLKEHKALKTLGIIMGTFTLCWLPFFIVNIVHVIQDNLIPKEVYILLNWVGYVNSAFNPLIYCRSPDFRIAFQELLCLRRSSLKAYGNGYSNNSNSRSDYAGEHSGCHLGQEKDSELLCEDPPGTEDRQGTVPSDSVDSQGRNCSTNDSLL

SMILES | Delta F (Mustela putorius furo [1]) [%] | C20 APD95 (Canis familiaris [2]) [µM] | IC50 [3] [µM] | Response (Canis familiaris [4]) [%] | Response (Canis familiaris [6]) [%] | No. effective (Canis familiaris [7]) | Response (Canis familiaris [8]) [%] | Response (Canis familiaris [9]) [%] | TPR (Canis familiaris [11]) [%] | MAP (Canis familiaris [12]) [%] | minimal effective dose (Canis familiaris [14]) [mg/kg] | CO (Canis familiaris [15]) [%] | HR (Canis familiaris [18]) [%] | Coronary flow (Canis familiaris [20]) [%] | further results
CN(c1ccc(OCC(O)CNCCOc2ccc(-n3ccnc3)cc2)cc1)S(C)(=O)=O.Cl.Cl (stereo not given) | -15 | 1.4 | > 100 |  |  |  |  |  |  |  |  |  |  |  | 
CS(=O)(=O)Nc1ccc(OC[C@H](O)CNCCOc2ccc(-n3ccnc3)cc2)cc1.Cl |  | 0.8 | > 100 | 62 | 41 | 1 | -6 | 40 |  |  |  |  |  |  | Delta F (Mustela putorius furo [5]): 27%; No. effective (Canis familiaris [10]): 1
CCN(CC)CCOc1ccc(-n2ccnc2)cc1 |  | 3.4 |  |  |  |  |  |  |  |  |  |  |  |  | 
CC(C)(COc1ccc(-n2ccnc2)cc1)NCC(O)COc1ccc(NS(C)(=O)=O)cc1.Cl.Cl (stereo not given) | 69 | 0.5 | 23 |  |  |  |  |  |  |  |  |  |  |  | 
Cc1nccn1-c1ccc(OCCNCC(O)COc2ccc(N(C)S(C)(=O)=O)cc2)cc1 (stereo not given) | -16 | >30 | > 100 |  |  |  |  |  |  |  |  |  |  |  | 
CS(=O)(=O)Nc1ccc(OC[C@@H](O)CNCCOc2ccc(-n3ccnc3)cc2)cc1.Cl | 75 | 0.8 | 100 | -25 | -64 | 4 | -45 | 10 | 6 | -30 | ~0.4 | -32 | -48 | -41 | LV dP/dt (Canis familiaris [13]): -28%; No. effective (Canis familiaris [16]): 7; inhibition [17]: 19%; No. effective (Canis familiaris [19]): 2; half-life [21]: 3 h
Cc1nccn1-c1ccc(OCCNCC(O)COc2ccc(NS(C)(=O)=O)cc2)cc1.O=P(O)(O)O (stereo not given) | 9 | 7.3 | 57 |  |  |  |  |  |  |  |  |  |  |  | 
CS(=O)(=O)Nc1ccc(OCC(O)CNCCOc2ccc(-n3ccnc3)cc2)cc1.Cl (stereo not given) |  | 0.4 | 47 | -0.75 | -78 |  | -74 | 30 | 3 | -25 | ~1 | -28 | -49 | -29 | Delta F (Mustela putorius furo [5]): 53%; LV dp/dt (Canis familiaris [13]): -38%; LD50 [22]: 200 mg/kg; bioavailability [23]: 60%; No. effective (Canis familiaris [16]): 8; No. effective (Canis familiaris [24]): 0; No. effective (Canis familiaris [25]): 6
CCN(CC)CC(O)COc1ccc(NS(C)(=O)=O)cc1 (stereo not given) |  | 4.8 |  |  |  |  |  |  |  |  |  |  |  |  | 
CC(C)NCC(O)c1ccc(NS(C)(=O)=O)cc1 (racemic) [SOTALOL] |  | 18 |  | -42 |  | 4 | -79 | -72 | 78 | -42 | ~2 | -61 | -51 | -51 | No. effective (Canis familiaris [26]): 6; LV dP/dt (Canis familiaris [13]): -52%; No. effective (Canis familiaris [27]): 7
